In ChEMBL document CHEMBL5678805, “Intermittent administration of MEK inhibitor GDC-0973 plus PI3K inhibitor GDC-0941 triggers robust apoptosis and tumor growth inhibition” (Cancer Res, 2012):
The source made the active and inactive calls. The rule behind the calls is not given here.

How the values were obtained:
Focal adhesion kinase 1 = Focal adhesion kinase 1 (Homo sapiens, UniProt Q05397); experiment: Inhibition of FAK (unknown origin)
[1] = target: Fibroblast growth factor receptor 1 (Homo sapiens, UniProt P11362); experiment: Inhibition of FGFR1 (unknown origin)
Sequence of Fibroblast growth factor receptor 1 (P11362 whole entry): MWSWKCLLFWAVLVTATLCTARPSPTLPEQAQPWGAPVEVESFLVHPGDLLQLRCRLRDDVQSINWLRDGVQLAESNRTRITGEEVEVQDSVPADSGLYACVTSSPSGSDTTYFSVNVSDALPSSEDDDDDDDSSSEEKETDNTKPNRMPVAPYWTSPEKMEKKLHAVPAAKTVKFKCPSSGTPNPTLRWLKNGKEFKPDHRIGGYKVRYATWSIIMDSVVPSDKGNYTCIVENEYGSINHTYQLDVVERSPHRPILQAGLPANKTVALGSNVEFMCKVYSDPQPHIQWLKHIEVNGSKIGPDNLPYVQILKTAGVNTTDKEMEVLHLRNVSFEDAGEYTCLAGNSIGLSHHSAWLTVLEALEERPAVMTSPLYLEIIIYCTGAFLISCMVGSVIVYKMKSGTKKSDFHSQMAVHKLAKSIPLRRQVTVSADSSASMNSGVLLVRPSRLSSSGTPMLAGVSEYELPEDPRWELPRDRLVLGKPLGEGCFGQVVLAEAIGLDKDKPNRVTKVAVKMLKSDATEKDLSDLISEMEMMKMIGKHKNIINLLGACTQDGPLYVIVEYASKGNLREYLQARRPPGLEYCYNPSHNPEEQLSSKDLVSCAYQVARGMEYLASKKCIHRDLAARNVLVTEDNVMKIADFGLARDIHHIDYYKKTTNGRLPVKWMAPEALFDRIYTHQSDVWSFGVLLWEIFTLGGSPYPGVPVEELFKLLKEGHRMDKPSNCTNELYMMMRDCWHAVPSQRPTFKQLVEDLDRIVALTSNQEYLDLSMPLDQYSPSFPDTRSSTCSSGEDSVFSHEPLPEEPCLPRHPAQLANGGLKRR

[2] = target: Glycogen synthase kinase-3 beta (Homo sapiens, UniProt P49841); experiment: Inhibition of GSK3beta (unknown origin)
Sequence of Glycogen synthase kinase-3 beta (P49841 whole entry): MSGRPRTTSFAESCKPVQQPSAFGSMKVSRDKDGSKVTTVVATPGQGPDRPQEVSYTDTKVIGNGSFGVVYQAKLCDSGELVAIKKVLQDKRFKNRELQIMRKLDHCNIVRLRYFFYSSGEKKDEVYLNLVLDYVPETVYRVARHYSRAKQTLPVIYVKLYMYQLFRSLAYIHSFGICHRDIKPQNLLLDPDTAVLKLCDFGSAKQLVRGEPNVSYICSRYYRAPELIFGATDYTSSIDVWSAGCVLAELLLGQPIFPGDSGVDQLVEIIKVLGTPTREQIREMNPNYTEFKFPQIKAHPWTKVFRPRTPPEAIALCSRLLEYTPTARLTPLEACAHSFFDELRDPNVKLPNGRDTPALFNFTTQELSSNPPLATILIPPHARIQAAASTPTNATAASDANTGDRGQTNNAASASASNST

[3] = target: Tyrosine-protein kinase HCK (Homo sapiens, UniProt P08631); experiment: Inhibition of Hck (unknown origin)
Sequence of Tyrosine-protein kinase HCK (P08631 whole entry): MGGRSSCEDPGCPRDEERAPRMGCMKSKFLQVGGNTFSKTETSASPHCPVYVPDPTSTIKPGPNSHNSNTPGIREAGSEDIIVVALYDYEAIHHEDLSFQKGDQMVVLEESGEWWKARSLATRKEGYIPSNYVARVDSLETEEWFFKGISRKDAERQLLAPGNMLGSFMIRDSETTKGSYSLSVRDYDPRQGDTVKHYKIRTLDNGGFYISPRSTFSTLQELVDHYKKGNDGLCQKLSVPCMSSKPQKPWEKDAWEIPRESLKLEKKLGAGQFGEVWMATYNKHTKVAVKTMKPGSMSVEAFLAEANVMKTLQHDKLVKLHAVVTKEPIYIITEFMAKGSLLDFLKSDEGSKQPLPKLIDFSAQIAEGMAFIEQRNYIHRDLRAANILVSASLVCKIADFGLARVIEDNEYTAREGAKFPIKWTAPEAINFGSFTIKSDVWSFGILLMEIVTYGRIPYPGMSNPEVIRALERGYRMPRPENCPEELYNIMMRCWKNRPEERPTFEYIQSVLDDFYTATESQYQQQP

Insulin receptor = Insulin receptor (Homo sapiens, UniProt P06213); experiment: Inhibition of insulin receptor (unknown origin)
Sequence of Insulin receptor (P06213 28-758 limits assumed): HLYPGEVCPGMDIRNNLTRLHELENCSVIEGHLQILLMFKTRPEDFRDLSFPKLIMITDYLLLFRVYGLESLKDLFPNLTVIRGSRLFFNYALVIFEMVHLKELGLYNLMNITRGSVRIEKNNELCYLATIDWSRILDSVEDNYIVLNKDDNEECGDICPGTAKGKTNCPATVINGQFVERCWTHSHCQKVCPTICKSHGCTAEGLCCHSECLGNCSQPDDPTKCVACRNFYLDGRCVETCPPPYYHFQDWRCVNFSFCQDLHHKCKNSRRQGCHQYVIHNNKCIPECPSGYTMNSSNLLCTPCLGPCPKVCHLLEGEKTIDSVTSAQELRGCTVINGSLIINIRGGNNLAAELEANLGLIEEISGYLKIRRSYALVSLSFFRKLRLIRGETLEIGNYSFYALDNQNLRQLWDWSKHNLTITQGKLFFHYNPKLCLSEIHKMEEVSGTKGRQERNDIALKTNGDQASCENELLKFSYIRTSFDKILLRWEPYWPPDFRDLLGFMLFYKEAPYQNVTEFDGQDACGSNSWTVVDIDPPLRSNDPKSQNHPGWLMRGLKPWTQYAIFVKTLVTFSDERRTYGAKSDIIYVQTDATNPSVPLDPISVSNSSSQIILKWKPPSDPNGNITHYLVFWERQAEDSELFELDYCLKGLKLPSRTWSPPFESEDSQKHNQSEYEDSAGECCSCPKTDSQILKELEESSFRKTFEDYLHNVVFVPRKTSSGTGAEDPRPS
Sequence of Insulin receptor (P06213 763-1382 limits assumed): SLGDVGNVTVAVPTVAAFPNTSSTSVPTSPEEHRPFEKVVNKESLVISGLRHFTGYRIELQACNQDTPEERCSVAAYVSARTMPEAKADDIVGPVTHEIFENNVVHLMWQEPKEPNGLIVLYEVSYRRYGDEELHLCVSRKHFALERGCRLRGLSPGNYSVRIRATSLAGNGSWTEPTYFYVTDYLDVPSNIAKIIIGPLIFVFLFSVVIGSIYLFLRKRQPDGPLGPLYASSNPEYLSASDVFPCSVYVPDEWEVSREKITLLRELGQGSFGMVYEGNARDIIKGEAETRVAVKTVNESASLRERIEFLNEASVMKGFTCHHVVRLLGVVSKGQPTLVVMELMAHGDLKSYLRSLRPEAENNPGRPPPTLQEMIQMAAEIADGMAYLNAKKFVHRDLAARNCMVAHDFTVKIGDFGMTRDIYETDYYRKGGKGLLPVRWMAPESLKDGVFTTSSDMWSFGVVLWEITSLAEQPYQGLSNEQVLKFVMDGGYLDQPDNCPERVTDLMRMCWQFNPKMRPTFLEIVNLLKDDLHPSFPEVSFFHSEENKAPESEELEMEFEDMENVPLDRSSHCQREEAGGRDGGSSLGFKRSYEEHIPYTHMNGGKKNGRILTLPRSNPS

[4] = target: Ribosomal protein S6 kinase alpha-5 (Homo sapiens, UniProt O75582); experiment: Inhibition of MSK1 (unknown origin)
Sequence of Ribosomal protein S6 kinase alpha-5 (O75582 whole entry): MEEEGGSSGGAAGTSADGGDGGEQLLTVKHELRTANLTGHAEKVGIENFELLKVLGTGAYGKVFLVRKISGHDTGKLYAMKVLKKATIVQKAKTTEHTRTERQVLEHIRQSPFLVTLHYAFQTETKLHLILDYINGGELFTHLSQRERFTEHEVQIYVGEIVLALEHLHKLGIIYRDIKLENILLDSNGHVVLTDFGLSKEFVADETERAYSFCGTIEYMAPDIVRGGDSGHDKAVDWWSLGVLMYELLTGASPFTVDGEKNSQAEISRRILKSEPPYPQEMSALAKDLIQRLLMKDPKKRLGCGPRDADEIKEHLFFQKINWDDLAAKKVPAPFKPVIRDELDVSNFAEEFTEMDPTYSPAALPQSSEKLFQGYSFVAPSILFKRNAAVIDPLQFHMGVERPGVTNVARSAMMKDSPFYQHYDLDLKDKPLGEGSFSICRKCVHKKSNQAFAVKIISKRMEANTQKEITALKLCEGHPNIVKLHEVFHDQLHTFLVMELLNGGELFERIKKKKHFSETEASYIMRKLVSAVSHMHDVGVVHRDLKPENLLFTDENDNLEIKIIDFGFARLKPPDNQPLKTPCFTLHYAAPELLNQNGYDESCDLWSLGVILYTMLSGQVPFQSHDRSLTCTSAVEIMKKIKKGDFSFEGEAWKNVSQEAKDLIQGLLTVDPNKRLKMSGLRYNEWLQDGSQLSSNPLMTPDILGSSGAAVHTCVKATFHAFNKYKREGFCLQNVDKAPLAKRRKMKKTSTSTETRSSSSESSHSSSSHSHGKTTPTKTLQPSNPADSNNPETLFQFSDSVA

[5] = target: Serine/threonine-protein kinase NLK (Homo sapiens, UniProt Q9UBE8); experiment: Inhibition of NLK (unknown origin)
Sequence of Serine/threonine-protein kinase NLK (Q9UBE8 whole entry): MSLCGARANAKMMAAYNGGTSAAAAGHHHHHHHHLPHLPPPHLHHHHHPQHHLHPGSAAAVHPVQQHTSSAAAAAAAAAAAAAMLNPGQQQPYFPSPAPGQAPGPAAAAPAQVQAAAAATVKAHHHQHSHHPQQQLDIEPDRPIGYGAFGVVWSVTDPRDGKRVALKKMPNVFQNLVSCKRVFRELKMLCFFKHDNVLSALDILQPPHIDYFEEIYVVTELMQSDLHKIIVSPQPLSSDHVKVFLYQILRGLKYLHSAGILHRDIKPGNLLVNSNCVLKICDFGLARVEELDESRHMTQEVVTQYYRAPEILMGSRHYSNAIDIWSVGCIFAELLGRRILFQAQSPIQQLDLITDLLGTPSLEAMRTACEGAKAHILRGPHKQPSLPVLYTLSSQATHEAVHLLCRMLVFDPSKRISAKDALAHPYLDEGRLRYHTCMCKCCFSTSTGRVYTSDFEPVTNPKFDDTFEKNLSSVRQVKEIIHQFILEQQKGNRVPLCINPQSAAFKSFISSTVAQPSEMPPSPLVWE

[6] = target: Serine/threonine-protein kinase pim-2 (Homo sapiens, UniProt Q9P1W9); experiment: Inhibition of PIM2 (unknown origin)
Sequence of Serine/threonine-protein kinase pim-2 (Q9P1W9 whole entry): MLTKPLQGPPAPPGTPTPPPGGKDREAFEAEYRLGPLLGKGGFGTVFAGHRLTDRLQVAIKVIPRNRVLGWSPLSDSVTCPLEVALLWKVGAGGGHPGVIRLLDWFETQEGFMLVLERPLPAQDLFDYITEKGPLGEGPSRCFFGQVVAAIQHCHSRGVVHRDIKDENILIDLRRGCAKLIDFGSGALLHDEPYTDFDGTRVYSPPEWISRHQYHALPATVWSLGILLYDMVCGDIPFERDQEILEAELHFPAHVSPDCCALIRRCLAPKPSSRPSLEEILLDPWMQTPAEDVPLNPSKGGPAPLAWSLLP

[7] = target: Protein kinase C gamma type (Homo sapiens, UniProt P05129); experiment: Inhibition of PKCg (unknown origin)
[8] = target: Serine/threonine-protein kinase PLK3 (Homo sapiens, UniProt Q9H4B4); experiment: Inhibition of Plk3 (unknown origin)
MOLM-13 = experiment: Antitumor activity against human MOLM-13 cells harboring FLT3 Y599_D600insFDFREYE and c-Cbl E366_Q409del mutant xenografted in mouse assessed as tumor growth inhibition at 10 mg/kg, po; type: functional; details: read-out: TGI
Outline: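 Human tumor xenografts in mice were dosed orally at the indicated mg/kg. Tumor volume was measured with calipers as (L×W×W)/2. %TGI = 100 × [1 − (AUC treatment/d)/(AUC vehicle/d)], using the area under the fitted tumor-growth curve per day for each dose group relative to vehicle.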

HCT-116 = experiment: Antitumor activity against human HCT-116 cells harboring KRAS G13D/PIK3CA […]/CTNNB1 S45del/CDKN2A G23fs mutant xenografted in mouse assessed as tumor growth inhibition at 10 mg/kg, po; type: functional; details: read-out: TGI
Outline: (§1)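 Single-agent dose ranging in human tumor xenograft mice at 2.5, 5 or 10 mg/kg oral. Tumor volume was measured by caliper as (L×W×W)/2. %TGI = 100×[1 − AUC(treatment/d)/AUC(vehicle/d)] from the fitted growth curve per dose group, relative to vehicle.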

A-375 [9] = experiment: Antitumor activity against human A-375 cells harboring BRAF V600E/CDKN2A E61 mutant xenografted in mouse assessed as tumor growth inhibition at 5 mg/kg, po; type: functional; details: A-375, read-out: TGI
Outline: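 Mice carrying human tumor xenografts dosed orally once daily for 21 consecutive days. Tumor volume measured by calipers as (L×W×W)/2. %TGI = 100×[1 − AUC(treatment/day)/AUC(vehicle/day)], using the area under the fitted growth curve relative to vehicle.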

A549 = experiment: Antitumor activity against human A549 cells harboring KRAS G12S/LKB1Q37/SMARCA4 Q729/CDKN2A mutant xenografted in mouse assessed as tumor growth inhibition at 10 mg/kg, po; type: functional; details: read-out: TGI; outline: as §1
Calu-6 [10] = experiment: Antitumor activity against human Calu-6 cells harboring KRAS Q61K and TP53 R196 mutant xenografted in mouse assessed as tumor growth inhibition at 2.5 mg/kg, po; type: functional; details: read-out: TGI; outline: as §1
Calu-6 [11] = experiment: Antitumor activity against human Calu-6 cells harboring KRAS Q61K and TP53 R196 mutant xenografted in mouse assessed as tumor growth inhibition at 10 mg/kg, po; type: functional; details: read-out: TGI; outline: as §1
Hs-578T = experiment: Antiproliferative activity against human Hs-578T cells assessed as reduction in cell viability incubated for 96 hrs in presence of 4-(2-(1H-indazol-4-yl)-6-((4-(methylsulfonyl)piperazin-1-yl)methyl)thieno[3,2-d]pyrimidin-4-yl)morpholine; type: functional, cell-based
A2058 [12] = experiment: Inhibition of PI3K/MEK signaling pathway in human A2058 cells assessed as decrease in ERK phosphorylation by incubated for 24 hrs by Western blot analysis; type: cell-based
A-375 [13] = experiment: Antitumor activity against human A-375 cells xenografted in mouse assessed as decrease in pS6 level at 5 mg/kg, po administered for 4 days and measured after 2 hrs in presence of 4-(2-(1H-indazol-4-yl)-6-((4-(methylsulfonyl)piperazin-1-yl)methyl)thieno[3,2-d]pyrimidin-4-yl)morpholine; type: functional, organism-based; details: time 98.0 hrs
[14] = Antitumor activity against human A375.X1 cells xenografted in mouse assessed as tumor growth inhibition at 20 mg/kg, po administered every third day for 21 days; type: functional; details: A375.X1, 504 h, time 21 day, read-out: TGI
Outline: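 Human tumor xenografts in mice. Drugs given orally, as single agents or combined with the PI3K inhibitor. Schedules were daily (QD) or every third day (Q3D) over 21 days. Tumor volume was measured by caliper as (L×W×W)/2. %TGI = 100×[1 − AUC(treatment/d)/AUC(vehicle/d)] from fitted growth curves, with group means. Tumor lysates were immunoblotted for pS6.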

888-mel [15] = experiment: Inhibition of ERK phosphorylation in human 888-mel cells incubated for 24 hrs in presence of 4-(2-(1H-indazol-4-yl)-6-((4-(methylsulfonyl)piperazin-1-yl)methyl)thieno[3,2-d]pyrimidin-4-yl)morpholine by immunoblotting analysis; type: cell-based
888-mel [16] = experiment: Upregulation of Bim level in human 888-mel cells preincubated with compound for 24 hrs followed by compound washout and measured after 2 hrs in presence of 4-(2-(1H-indazol-4-yl)-6-((4-(methylsulfonyl)piperazin-1-yl)methyl)thieno[3,2-d]pyrimidin-4-yl)morpholine by immunoblotting analysis; type: functional, cell-based
A2058 [17] = experiment: Antitumor activity against human A2058 cells harboring BRAF V600E/PTEN deletion mutant xenografted in mouse assessed as suppression of S6 phosphorylation at 15 mg/kg, po administered every third day for 21 days and measured after 72 hrs post dose by Western blot analysis; type: functional, organism-based; details: time 576.0 hrs
A2058 [18] = experiment: Antitumor activity against human A2058 cells harboring BRAF V600E/PTEN deletion mutant xenografted in mouse assessed as decrease in tumor volume at 10 mg/kg, po administered once weekly for 21 days in presence of GDC-0980 by digital calipers analysis; type: functional, organism-based; details: time 21.0 day

IC50 (Focal adhesion kinase 1): > 10 µM
IC50 [1]: > 10 µM
IC50 [2]: > 10 µM
IC50 [3]: > 10 µM
IC50 (Insulin receptor): > 10 µM
IC50 [4]: > 10 µM
IC50 [5]: > 10 µM
IC50 [6]: > 10 µM
IC50 [7]: > 10 µM
IC50 [8]: > 10 µM
SMILES: O=C(c1ccc(F)c(F)c1Nc1ccc(I)cc1F)N1CC(O)([C@@H]2CCCCN2)C1 [COBIMETINIB]
inhibition in vivo at 10 mg/kg (MOLM-13): 36%
inhibition in vivo at 10 mg/kg (HCT-116): 84.5%
inhibition in vivo at 5 mg/kg (A-375 [9]): 120%
inhibition in vivo at 10 mg/kg (A549): 108%
inhibition in vivo at 2.5 mg/kg (Calu-6 [10]): 27.5%
inhibition in vivo at 10 mg/kg (Calu-6 [11]): 44%
Activity (Hs-578T): inactive
inhibition (A2058 [12]): Active
Activity (A-375 [13]): Active
inhibition in vivo at 20 mg/kg [14]: 94%
inhibition (888-mel [15]): Active
Activity (888-mel [16]): Active
Activity (A2058 [17]): Active
Activity (A2058 [18]): Active
